Assay [1] in a line: In vitro ability to inhibit cholesterol biosynthesis in HepG2 cells in culture from [14C]mevalonate. Format: functional, cell-based. Put shortly: (§1)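 Hep-G2 cells grown in DMEM with 10% fetal calf serum to subconfluence, then 48 h in DMEM plus 2% Ultroser G. Pretreated 1 h with compound or vehicle (DMSO 0.1%), then [14C]mevalonate (1 μCi/mL) for 4 h. Cells lysed in KOH and saponified in ethanolic KOH at 75 °C for 1 h. Nonsaponifiable lipids separated by TLC. IC50 derived from % [14C]cholesterol versus control cells.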

Assay [2] is described as follows: In vitro ability to inhibit cholesterol biosynthesis in HepG2 cells in culture from [14C]acetate. In kind it is functional, cell-based.
The subject of assay [3] is Rattus norvegicus. In words: In vivo ability to inhibit cholesterol biosynthesis from [14C]acetate after a single oral administration in female rats. In kind it is functional. The method in brief:
(§2)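 Female SD rats (60–80 g) kept 11 days on a reversed light cycle with free access to food and water. Single oral dose at 9:00 a.m., suspended in water with 2% DMSO and 5% Tween 80 (1 mL/100 g). [14C]acetate given i.p. at 80 μCi/kg 1 h later. Liver taken after a further 1 h, saponified, and [14C]cholesterol analysed by TLC against controls. Mean ED50 from at least two experiments.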

The test system of assay [4] is HepG2. Put plainly: In vitro ability to inhibit cholesterol biosynthesis in HepG2 cells in culture from [14C]mevalonate. The conditions noted are these: Homo sapiens. In kind it is functional, cell-based. Put shortly: as §1
A short description of assay [5]: In vivo ability to inhibit cholesterol biosynthesis from [14C]acetate after a single oral administration in female rats. In kind it is functional. The conditions noted are these: Rattus norvegicus. The method in brief:
as §2

For assay [6], the system named is HepG2. Put plainly: In vitro ability to inhibit cholesterol biosynthesis in HepG2 cells in culture from [14C]acetate. Format: functional, cell-based. Conditions: Homo sapiens.

The molecule `CCN(C/C=C/C#CC(C)(C)C)Cc1cccc(OC[Si](C)(C)c2ccc(C)cc2)c1` returned an IC50 in assay [1] of 5000 nM.

As to `CC[C@H](C)C(=O)O[C@H]1C[C@H](O)C=C2C=C[C@H](C)[C@H](CC[C@@H](O)C[C@@H](O)CC(=O)O)[C@H]21` [PRAVASTATIN], the IC50 was 430 nM in assay [2] and […] in assay [4]. The ED50 in assay [3] is 0.9 mg/kg.

For `C=Cc1ccc([Si](C)(C)COc2cccc(CN(CC)C/C=C/C#CC(C)(C)C)c2)cc1`, in assay [5], the ED50 was greater than 40 mg/kg. Besides, the IC50 in assay [1] is 1320 nM.

As for `CCN(C/C=C/C#CC(C)(C)C)Cc1cccc(OC[Si](C)(C)c2ccc(Cl)cc2)c1`, in assay [5], the ED50 was greater than 40 mg/kg. This molecule also had an IC50 in assay [1] greater than 10000 nM.

Consider `CCN(C/C=C/C#CC(C)(C)C)Cc1cccc(OC[Si](C)(C)CCc2ccccc2)c1`, for which the IC50 in assay [1] was greater than 10000 nM.

The molecule `CCN(C/C=C/C#CC(C)(C)C)Cc1cccc(OC[Si](C)(C)Cc2ccccc2)c1` registered an ED50 in assay [5] greater than 40 mg/kg. This molecule also had an IC50 in assay [1] greater than 10000 nM.

For the molecule `CCN(C/C=C/C#CC(C)(C)C)Cc1cccc(OC[Si](C)(C)c2ccccc2C(F)(F)F)c1`, the ED50 in assay [5] was 20 mg/kg. In addition, in assay [1], the IC50 turned out to be 1480 nM.

Regarding `CCN(C/C=C/C#CC(C)(C)C)Cc1cccc(OC[Si](C)(C)c2ccccc2C)c1`, the values for the IC50 in assay [6] and in assay [1] were 150 nM and 120 nM, respectively. The molecule also displayed an ED50 in assay [5] of 3.8 mg/kg.

On to `CCN(C/C=C/C#CC(C)(C)C)Cc1cccc(OC[Si](C)(C)c2ccc(C=O)cc2)c1`, for which the IC50 in assay [2] turned out to be 150 nM; in assay [1], 140 nM. In assay [5], this molecule showed an ED50 of 20 mg/kg.

The molecule `CCN(CC#CC#CC(C)(C)C)Cc1cccc(OC[Si](C)(C)c2ccccc2C)c1` returned an ED50 in assay [5] of 5 mg/kg. Further, half-maximal inhibition in assay [1] (IC50) was put at 780 nM.

In turn, `CCN(C/C=C/C#CC(C)(C)C)Cc1cccc(OC[Si](C)(C)c2ccc(OC)cc2)c1` returned an IC50 in assay [1] greater than 10000 nM.

`CCN(CC#CC#CC(C)(C)OC)Cc1cccc(OC[Si](C)(C)c2ccccc2C)c1`: the IC50 in assay [6] came out at 120 nM; in assay [1] it was 290 nM. In addition, it took a dose of 1.8 mg/kg to reach the 50% effect level in assay [5] (ED50).

For `CCN(C/C=C/C#CC(C)(C)C)Cc1cccc(OC[Si](C)(C)c2ccccc2)c1`, the IC50 was 800 nM in assay [2] and 500 nM in assay [1]. In assay [5], this molecule showed an ED50 of 20 mg/kg.

In assay [1], `CCN(C/C=C/C#CC(C)(C)C)Cc1cccc(OC[Si](C)(C)c2ccc(C(N)=O)cc2)c1` gave an IC50 of 1000 nM.

`CCN(C/C=C/C#CC(C)(C)C)Cc1cccc(OC[Si](C)(C)c2ccc(S)cc2)c1`: 10000 nM corresponded to half-maximal inhibition in assay [1] (IC50).

With `CCN(C/C=C/C#CC(C)(C)C)Cc1cccc(OC[Si](C)(C)c2ccccc2OC)c1`, the ED50 in assay [5] is greater than 40 mg/kg. In assay [1], this molecule displayed an IC50 of 5000 nM.

As for `CCN(C/C=C/C#CC(C)(C)C)Cc1cccc(OC[Si](C)(C)c2ccccc2C#N)c1`, the IC50 in assay [2] and in assay [1] was 80 nM in each case. In assay [5], this molecule came in with an ED50 of 7 mg/kg.

`CCN(C/C=C/C#CC(C)(C)C)Cc1cccc(OC[Si](C)(C)c2ccc(F)cc2)c1` returned an ED50 in assay [5] greater than 40 mg/kg. Also, in assay [1], half-maximal inhibition (IC50) required 5000 nM.

For `CCN(C/C=C/C#CC(C)(C)C)Cc1cccc(OCc2cc(-c3ccsc3)cs2)c1`, the ED50 in assay [3] worked out at 2.5 mg/kg. Moreover, half-maximal inhibition in assay [4] (IC50) required 20 nM.

As for `CCN(C/C=C/C#CC(C)(C)C)Cc1cccc(OC[Si](C)(C)c2cccc(C)c2)c1`, the IC50 in assay [1] is greater than 10000 nM.

On to `CCN(C/C=C/C#CC(C)(C)C)Cc1cccc(OC[Si](C)(C)c2ccc(Br)cc2)c1`, for which the ED50 in assay [5] was greater than 40 mg/kg. This molecule registered an IC50 in assay [1] greater than 10000 nM.

On to `CCN(C/C=C/C#CC(C)(C)C)Cc1cccc(OC[Si](C)(C)c2ccc(C#N)cc2)c1`, for which the results for the IC50 in assay [6] and in assay [1] were 70 nM and 60 nM, respectively. The ED50 in assay [5] was greater than 40 mg/kg.

On to `CCN(C/C=C/C#CC(C)(C)C)Cc1cccc(OC[Si](C)(C)c2ccc(SC)cc2)c1`, for which the IC50 in assay [1] was greater than 10000 nM.

Values taken from ChEMBL document CHEMBL1128513, “(Aryloxy)methylsilane derivatives as new cholesterol biosynthesis inhibitors: synthesis and hypocholesterolemic activity of a new class of squalene epoxidase inhibitors” (J Med Chem, 1995).
